The target in one data set is Sec61 translocon (Homo sapiens, UniProt P61619). As to the kind of experiment: RELITE assay, FLuc equipped with the SP of CD4. To be noted: for response of the RELITE assay (FLuc/RLuc ratio): Fig. S8b; for response of the RELITE assay (FLuc/RLuc ratio) / effect on FLuc activity (FLuc/RLuc ratio): HEK293, 6 hours; for effect on FLuc activity (FLuc/RLuc ratio): Tunicamycin 10 μg/ml, Thapsigargin 3 μM; for effect on FLuc/RLuc ratio: Fig. 1h, 6 hours of treatment, non-selective Sec61 inhibitors. It is filed as cell-based.

The next data set deals with GB138 cells. As to the kind of experiment: Cell viability assay. To be noted: GB138 (Fig. S5). It is filed as cell-based, human.
The next data set relates to HA-FLuc. As to the kind of experiment: HA-FLuc protein levels by western blotting. It is filed as cell-based, human. The note with it: total cell extract, 6 h. The procedure, abridged:
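HEK293 cells were transfected with the IRES vector and replated after 8 h, then treated 16 h later for up to 6 h. Total extracts were made in B-Buffer (50 mM HEPES, 150 mM NaCl, 1% Triton X-100, protease inhibitors) and equalised by Bradford. Cytosolic and membrane fractions came from syringe lysis and differential centrifugation. Western blots used anti-HA, with GAPDH and calnexin as fraction markers.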
In general terms: Immunoblotting shows a protein as a band on a membrane.

The subject of data set [1] is Firefly luciferase (FLuc) reporter equipped with the SP of CD4. In words: FLuc enzymatic activity in HEK293 transfected with the IRES-vector. Format: cell-based, human. The gist of the method: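 HEK293 cells were transiently transfected with a bicistronic IRES vector carrying the CD4 signal peptide-FLuc reporter. For fractionation, cells were treated 24 h post-transfection for 6 h, mechanically lysed and ultracentrifuged into P100 and S100 fractions, and FLuc was read on each. For the time course, cells were replated 8 h post-transfection, treated 16 h later, and FLuc was read up to 6 h. For the chase, 100 µg/ml cycloheximide was added for 2 h after 6 h treatment.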

The next data set concerns PD-L1. Format: cell-based, human. The note with it: read-out: IC50 (PD-L1-HA protein levels); GB138 stably expressing SPnPD-L1-HA, 0 to 20 μM, 24 hours (Fig. S4). The gist of the method: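 GB138 glioblastoma cells stably expressing SPnPD-L1-HA were kept at 37 °C in DMEM with 10% FBS, 2 mM L-Gln and 400 μg/ml G418. Cells were exposed to test compounds at 0 to 20 μM for 24 h. Extracts in Triton-containing B-Buffer were resolved by SDS-PAGE and PD-L1-HA levels quantified by western blot with ECL, using calnexin as loading control. IC50 was taken from the titration curve.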

Peptide text beside a SMILES is read from it. * marks the point of attachment. Cbz = O=C(OCc1ccccc1)*

The text below walks through data of paper PMC12328631 (Nature Communications, 2025).

Sec61 translocon, sequence (P60468 2-96): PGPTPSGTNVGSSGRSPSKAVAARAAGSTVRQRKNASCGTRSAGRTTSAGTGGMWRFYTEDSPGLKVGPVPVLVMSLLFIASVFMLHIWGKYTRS
Sec61 translocon, sequence (P61619 whole entry): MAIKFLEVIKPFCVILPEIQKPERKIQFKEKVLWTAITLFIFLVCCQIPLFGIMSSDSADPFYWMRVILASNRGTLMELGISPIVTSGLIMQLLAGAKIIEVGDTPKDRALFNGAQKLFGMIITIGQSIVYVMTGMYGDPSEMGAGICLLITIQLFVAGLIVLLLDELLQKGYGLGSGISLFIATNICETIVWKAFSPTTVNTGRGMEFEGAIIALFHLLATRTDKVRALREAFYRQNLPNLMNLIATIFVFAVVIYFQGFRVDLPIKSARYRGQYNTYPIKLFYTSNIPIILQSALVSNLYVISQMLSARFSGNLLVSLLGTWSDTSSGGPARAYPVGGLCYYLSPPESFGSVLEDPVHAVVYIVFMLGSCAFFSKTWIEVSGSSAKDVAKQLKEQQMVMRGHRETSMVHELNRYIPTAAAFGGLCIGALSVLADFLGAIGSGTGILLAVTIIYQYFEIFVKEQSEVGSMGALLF
Sec61 translocon, sequence (P60059 whole entry, further chain): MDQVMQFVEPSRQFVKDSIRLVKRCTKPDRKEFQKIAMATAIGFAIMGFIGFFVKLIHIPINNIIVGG

With `C[C@H]1CCC/C=C/[C@@H]2C[C@H](O)C[C@H]2[C@H](O)/C=C/C(=O)O1` [Brefeldin A], at Sec61 translocon, the “response of the RELITE assay (FLuc/RLuc ratio)” value (“response … (FLuc/RLuc ratio)” below) was “not responding”. `CCN(CCO)CCCC(C)Nc1ccnc2cc(Cl)ccc12` (stereo not shown) [Hydroxychloroquine]: the “response … (FLuc/RLuc ratio)” value at Sec61 translocon is listed as “not responding”. Regarding `C[C@@H]1C[C@@H]([C@H](O)CC2CC(=O)NC(=O)C2)C(=O)[C@@H](C)C1` [Cycloheximide], the “response … (FLuc/RLuc ratio)” value on Sec61 translocon is “not responding”.

Take Tunicamycin: the “effect on FLuc activity (FLuc/RLuc ratio)” value on Sec61 translocon (Fig. S1b) is “significant elevation of the FLuc activity”. For the same compound, the “toxicity in cell viability assay” value in the data set on GB138 cells is “highly toxic for the cells”.

Turning to `C/C=C(/C)C(=O)O[C@H]1C(C)=C2[C@H]([C@@H]1OC(=O)CCCCCCC)[C@@](C)(OC(C)=O)C[C@H](OC(=O)CCC)[C@@]1(O)[C@H]2OC(=O)[C@@]1(C)O` [Thapsigargin], the “effect on FLuc activity (FLuc/RLuc ratio)” value at Sec61 translocon (Fig. S1b) is listed as “failed to increase activity”. Further, on Sec61 translocon, the “response … (FLuc/RLuc ratio)” value is on record as “not responding”. As for `CC1(C)C(N(O)C(=O)Nc2ccc(Cl)cc2)N(c2ccc(Cl)cc2)C(=O)N1CC(=O)N/N=C/C=C/c1ccc([N+](=O)[O-])o1` (stereo not shown) [Eeyarestatin 1], at Sec61 translocon, the “effect on FLuc/RLuc ratio” value is “significant reduction of the FLuc/RLuc ratio”. Further, in the data set on HA-FLuc, the “total HA-FLuc protein levels (western blotting)” value is “significant reduction of FLuc protein levels”. With `COc1ccc(C[C@H](N)C(=O)N[C@H]2[C@@H](O)[C@H](n3cnc4c(N(C)C)ncnc43)O[C@@H]2CO)cc1` [Puromycin], the “response … (FLuc/RLuc ratio)” value at Sec61 translocon was “not responding”. In the case of `CC(C)C[C@@H](C=O)NC(=O)[C@H](CC(C)C)NC(=O)[C@H](CC(C)C)NC(=O)OCc1ccccc1` [MG132] (Cbz-Leu-Leu-Leu-aldehyde), the “FLuc enzymatic activity over time” value in data set [1] (Fig. 1e, up to 6 h) is “time-dependent increment of the FLuc enzymatic activity”.

Turning to `CC(=C\C=C\C(C)=C\[C@H](O)[C@@H](O)C[C@H](C)O)/C=C(C)/C=C/C(=O)O[C@H]1CCCC(=O)O[C@@H]([C@@H](C)C/C(C)=C/[C@@H](C)[C@H](O)C[C@@H](C)O)C/C=C(\C)C[C@@H]1C` [Mycolactone], on Sec61 translocon, the “effect on FLuc/RLuc ratio” value is reported as “significant elevation of the FLuc/RLuc ratio”. As to `C=C1CN(S(=O)(=O)c2ccc(C)cc2)CCCN(Cc2ccccc2)CCCN(S(=O)(=O)c2ccc(C)cc2)C1` [CADA, Cyclotriazadisulfonamide], the “CADA effect on FLuc activity under co-treatment with cycloheximide (CHX)” value at Sec61 translocon (Fig. S1b, CADA 20 μM + CHX 100 μg/ml, 6 hours) is “abrogated the CADA effect”. Also, in data set [1] (Fig. 1d, S100 vs P100), the “FLuc activity after cell fractionation” value is given as “increased FLuc activity only in the cytosolic S100 fraction”. For the same compound, the IC50 – broadly, the midpoint of a concentration-inhibition curve – in the data set with PD-L1 was ~20 µM. In the data set with HA-FLuc, the “total HA-FLuc protein levels (western blotting)” value is given as “significant reduction of the total HA-FLuc protein levels”.
